Kir21 inh: blocks the mouse Kir2.1 inward-rectifier potassium channel. B-score at 10 µM. HEK293-Kir2.1, FluxOR thallium flux fluorescence; active compounds read low. P35561. AID 1672. 310,000 tested, 0.85% active;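 active = fluorescence ratio B-score at or below minus 3 SD of library scores, with starting-brightness B-score within 2 SD, cut at about -4.2 in these data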;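 note: channel flux triggered by added potassium and thallium sulfate stimulus; B-score of peak minus minimum fluorescence over baseline after thallium stimulus; more negative B-score means stronger Kir2.1 block with less thallium influx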
KCNK9 block: human KCNK9 channel inhibition | Q9NPC2 | HEK293 KCNK9, FluxOR thallium flux fluorescence; active compounds read low | B-score at 10 µM | 310,000 tested, 1.2% active | AID 488922;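 active = ratio B-score over 3 SD below the library mean, with starting fluorescence within 5 SD of its mean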;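 note: negative B-score means less thallium flux so channel inhibition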
hERG rescue: hERG (human) protection from proarrhythmic block; activation (rescue from dofetilide block), less the hit threshold, % at 10 µM; CHO-hERG, FluxOR thallium flux, dofetilide IC70 present; 310,000 tested, 0.51% active;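 active = activation above the mean of controls blocked by dofetilide plus 5 SD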;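 note: thallium influx through hERG after potassium depolarization seen as dye fluorescence rise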
KCNQ1 pot: potentiators or activators of human KCNQ1 potassium channel; P51787; CHO-K1 KCNQ1, thallium flux FluxOR fluorescence; active compounds read high; 310,000 tested, 0.35% active; B-score at 10 µM;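 active = fluorescence ratio B-score, a plate-corrected score, at least three library SD, with initial intensity B-score within 5 SD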
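Medium – assay buffer, equal DMSO in all wells · Material – CHO-K1 cell line with stable KCNQ1 potassium channel expression · Signal – kinetic FluxOR thallium fluorescence, 10-s 1-Hz baseline, 110-s post-stimulus read · Compound – single concentration per compound, DMSO matched to controls · Schedule – 37 °C overnight plating, 90-min dark dye load, 20-min compound pretreatment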
KCNQ1 block: human KCNQ1 channel inhibition | P51787 | CHO-K1 KCNQ1, FluxOR thallium flux fluorescence; active compounds read high | B-score at 10 µM | 310,000 tested, 1.3% active | AID 2642;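 active = compounds whose thallium flux B-score, printed positive for inhibition, exceeds three library SD while starting fluorescence stays within three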;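 note: channel opened by potassium depolarization with thallium stimulus after 20 min compound exposure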
KCNK3 inh: human KCNK3 channel inhibition, primary screen; CHO-KCNK3 thallium flux, FluxOR fluorescence; active compounds read low; AID 602410; B-score at 10 µM; 340,000 tested, 0.84% active;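 active = B-score under library mean minus 4 SD, starting fluorescence ratio at most library mean plus 5 SD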;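 note: more negative B-score means stronger inhibition of thallium flux through KCNK3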
Target sequence (O14649 whole entry, looked up): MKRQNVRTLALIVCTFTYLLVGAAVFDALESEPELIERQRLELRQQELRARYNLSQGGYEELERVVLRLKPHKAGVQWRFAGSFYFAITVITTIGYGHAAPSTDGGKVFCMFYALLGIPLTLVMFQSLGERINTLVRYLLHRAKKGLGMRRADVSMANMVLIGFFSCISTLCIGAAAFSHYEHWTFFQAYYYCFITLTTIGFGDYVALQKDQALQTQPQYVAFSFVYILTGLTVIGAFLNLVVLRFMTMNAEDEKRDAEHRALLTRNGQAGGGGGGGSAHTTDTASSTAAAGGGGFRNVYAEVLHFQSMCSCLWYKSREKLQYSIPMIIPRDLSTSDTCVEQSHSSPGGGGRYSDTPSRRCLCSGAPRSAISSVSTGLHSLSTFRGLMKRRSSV
KCNK3 inh conf: confirmation of human KCNK3 two-pore domain potassium channel inhibitors. shares compounds with KCNK3 inh. CHO-KCNK3 thallium flux, FluxOR fluorescence; 0% buffer, 100% carvedilol maximal block. ratio percent of control, % at 10 µM. 2,400 tested, 99% active. AID 651638;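 active = ratio percent of control, averaged over triplicates, above buffer control mean plus 5 SD, cut at about 64% in these data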;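 note: ratio is the fluorescence rise from min to max over baseline after thallium stimulus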
KCNK3 noninduced: counter-screen for KCNK3 inhibitors: effect in non-induced cells; shares compounds with KCNK3 inh; non-induced KCNK3 parental cells, FluxOR thallium flux; active compounds read low; thallium flux ratio (lower = more inhibition) at 10 µM; 2,400 tested, 40% active; AID 651747;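 active = thallium flux ratio, averaged over three wells, more than 5 SD below the buffer control mean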;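 note: host cells are CHO cells without KCNK3 induction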
Numbers stand for hits; n = inactive; x = not tested or not shown. Hits are enriched below; roughly 3.7% of the tested compounds scored in any of these assays.

SMILES	Kir21 inh	KCNK9 block	hERG rescue	KCNQ1 pot	KCNQ1 block	KCNK3 inh	KCNK3 inh conf	KCNK3 noninduced
COc1ccccc1CNC(=O)Cc1csc(NC(=O)Nc2ccccc2OC)n1	n	n	n	n	n	-8.7	99	n
CCc1cc2c(-c3ccccc3)cc(=O)oc2cc1OCC(C)=O	n	n	n	n	n	n	x	x
CC(C)(C)CC(C)(C)c1ccc(O)c(Cc2ccc(Cl)cc2Cl)c1	x	x	x	x	x	n	x	x
CCC/C(O)=C1\C(=O)CCCC1=NCCc1ccc(OCC)c(OCC)c1	n	n	n	n	n	-9.17	117.0	n
O=C(CN1C(=O)c2ccccc2C1=O)NC(Cc1ccccc1)C(=O)O (configuration not stated)	x	x	x	x	x	n	x	x
CN(Cc1c(F)cccc1Cl)C(=O)c1ccc(NS(=O)(=O)c2ccc3[nH]c(=O)[nH]c3c2)cc1	n	n	n	n	n	n	x	x
O=C(NC(=S)N1CCN(C/C=C/c2ccccc2)CC1)c1cccnc1	n	n	n	n	n	n	x	x
COc1cccc(NC(=O)c2cc(-c3ccc(OC)cc3OC)nc3ccccc23)c1	n	n	n	n	6	-9.45	103.3	n
COc1ccc(Cn2c(/C=C/c3ccccc3)nc3ccccc32)cc1	n	-6.8	n	n	n	-9.5	101	0.15
Clc1ccc(-c2nc3ccccc3nc2-c2ccccc2)cc1	n	n	n	n	n	n	x	x
COc1ccccc1NC(=O)c1ccc(S(=O)(=O)N(C)c2ccccc2)cc1	x	x	x	x	x	n	x	x
CC(=C/c1ccccc1)/C=N/NC(=O)c1nnn(-c2nonc2N)c1CN1CCC(C)CC1	n	n	n	n	n	n	x	x
O=C(CC(c1ccccc1)c1ccccc1)Nc1ccc(O)cc1	n	n	n	n	n	-9.7	88	n
CCN(c1ccccc1)S(=O)(=O)c1ccc(Oc2ccc(C(C)=O)cc2OC)nc1	x	x	x	x	x	n	x	x
COc1cc(CN(C)C(=O)C(=O)c2c[nH]c3ccccc23)ccc1O	x	x	x	x	x	n	x	x
O=C(N/N=C/c1c[nH]c2ccc(Br)cc12)c1ccn(Cc2ccc(Cl)cc2Cl)n1	n	-7.2	n	n	n	-9.8	79	n
N#CCc1nn(Cc2ccc(F)cc2)c(=O)c2ccccc12	n	n	n	n	n	-9	94	n
COc1ccc(Cl)cc1NC(=O)CN(C)C(=O)c1sc2ccccc2c1Cl	x	x	x	x	x	-12.2	111.7	n
O=C(Nc1ccc(Cl)cc1)N1CCC(c2nc(-c3ccccc3Cl)no2)CC1	n	n	n	n	n	-8.71	108.3	0.137
COc1ccccc1CN(C)CC(=O)Nc1ccccc1-c1ccccc1	n	n	n	n	n	-8.78	115.7	0.137
CCOc1ccc(NC(=O)C2CCN(S(C)(=O)=O)CC2)cc1	n	n	n	n	n	-9.3	97	n
C=CCn1c(SCC(=O)Nc2ccccc2C)nc2sc(C)c(C)c2c1=O	n	n	n	n	n	n	x	x
COc1ccc(C)cc1NC(=O)c1ccc(S(=O)(=O)N2CCCCC2)cc1	n	n	n	n	n	-9.65	106.3	0.156
O=C(Cc1ccc(Br)cc1)Nc1ccccc1Sc1ccccc1	n	n	n	n	n	n	x	x
Cc1ccc(-c2sc(C(=O)NN)c(C)c2C#N)cc1	n	n	n	n	n	n	x	x
SMILES	Kir21 inh	KCNK9 block	hERG rescue	KCNQ1 pot	KCNQ1 block	KCNK3 inh	KCNK3 inh conf	KCNK3 noninduced
CC1CCCCN1c1nc(-c2ccncc2)nc2ccccc12 (configuration not stated)	n	n	n	n	n	n	x	x
C/C(=C\C(=O)c1ccc(Cl)cc1)NCc1ccc2c(c1)OCO2	n	n	n	n	n	-9.76	84.3	0.155
Cc1cc2oc(C(=O)N(Cc3ccccc3)C3CCS(=O)(=O)C3)c(C)c2cc1C (configuration not stated)	n	n	n	n	n	-11	92	n
Clc1ccc(C[n+]2cc(-c3ccccc3)n3c2CCCCC3)c(Cl)c1	n	n	n	n	n	n	x	x
O=C(N/C(=C\c1ccco1)C(=O)N1CCCC(CO)C1)c1ccccc1 (configuration not stated)	n	n	n	n	n	n	x	x
Cc1nn(Cc2ccc(C(=O)NN)o2)c(C)c1Cl	n	n	n	n	n	n	x	x
CC(C)(C)c1ccc(OCCn2nc(C(=O)O)c3ccccc3c2=O)cc1	n	n	n	n	n	-9.1	112	n
COCCOC(=O)C1=C(C)N=C2SCCC(=O)N2C1c1cccc(Br)c1 (configuration not stated)	n	n	n	n	n	-9.3	112	n
CCCCCCCCC(=O)Nc1cc(C)ccc1OC	n	n	n	n	n	-11	103	n
O=C(Nc1ccc(N2CCCC2)c(Cl)c1)c1ccco1	n	n	n	n	n	n	x	x
CCOC(=O)c1c(C)nc2sc3c(=O)n(-c4ccc(C)cc4)cnc3c2c1-c1ccc(OC)cc1	n	n	n	n	n	n	x	x
Cc1ccccc1Nc1nc(N)nc(-c2oc3ccccc3c2C)n1	n	-14	n	n	n	-10	117	0.16
O=C(COC(=O)c1ccc(Cl)nc1)NC1CCCc2ccccc21 (configuration not stated)	x	x	x	x	x	n	x	x
CCC(C)(C)NC(=O)CN(CCc1cccc(C)c1)C(=O)c1csnn1	n	n	n	n	n	n	x	x
COc1ccc(OCCCCc2c(C)n[nH]c2C)cc1	n	n	n	n	n	n	x	x
CCSC1=N/C(=C\c2ccc(C(=O)O)cc2)C(=O)S1	n	n	n	n	n	n	x	x
Cc1ccccc1CC(=O)c1ccc(O)c(C)c1O	n	n	n	n	n	-12.7	115.0	0.154
Cc1ccc(C(=O)CC2(O)C(=O)N(C)c3ccc(Br)cc32)c(C)c1 (configuration not stated)	n	n	n	n	n	-9.6	93	n
Cc1sc2nc(SCc3nc(-c4cccs4)no3)n(-c3ccccc3)c(=O)c2c1C	n	-7.66	n	n	n	-12.5	108.7	n
CCCn1c(=O)c(C(=O)Nc2ccccc2C(=O)OC)c(O)c2ccccc21	n	n	n	n	n	-9.6	98	n

High-throughput results: PubChem, Johns Hopkins Ion Channel Center
